Screens: PubChem, The Scripps Research Institute Molecular Screening Center
GalR3 antag: blocks the human galanin receptor 3. O60755. AID 651719. inhibition, % at 3 µM. 360,000 tested, 0.44% active. HEK293 GalR3-CNG cAMP membrane potential fluorescence; galR3 body fused to GalR1 C-terminus;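 active means inhibition above the screen-wide average plus 3 SD, cut at about 13% in these data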;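 further: forskolin and galanin both at EC90 stimulate the cells; cAMP rise reported by CNG channel membrane potential dye signal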
TAAR1 antag: antagonists of human TAAR1; CHO RD-HGA16 TAAR1, Fluo-8 calcium fluorescence, antagonist; inhibition, % at 3 µM; 360,000 tested, 1.5% active; AID 624466;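 active means inhibition above a per-plate cutoff, the mean inhibition of test compounds on that plate plus 3 SD, cut at about 49% in these data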
Target sequence (Q96RJ0 whole entry, looked up): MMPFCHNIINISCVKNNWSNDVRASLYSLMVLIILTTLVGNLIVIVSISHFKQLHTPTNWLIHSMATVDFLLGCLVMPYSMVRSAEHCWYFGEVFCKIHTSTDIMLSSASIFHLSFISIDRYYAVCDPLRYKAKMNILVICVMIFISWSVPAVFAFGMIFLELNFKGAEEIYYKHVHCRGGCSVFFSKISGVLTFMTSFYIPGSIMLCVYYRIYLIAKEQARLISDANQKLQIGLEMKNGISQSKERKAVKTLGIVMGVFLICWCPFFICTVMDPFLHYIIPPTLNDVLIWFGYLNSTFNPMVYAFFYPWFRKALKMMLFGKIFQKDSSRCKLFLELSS
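System: RD-HGA16 CHO cells with stable hTAAR1 and Gα16 | Probe or stimulus: EC80 β-phenethylamine stimulus | Dosing: 3 µM, single point | Times: Dye loading 75 min at 37 °C, then 30 min room temperature | Measured by: Fluo-8 calcium-sensitive fluorescence | Read-out basis: % inhibition of agonist calcium response | Replicates: n of 1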
OX1R antag-1: OX1R (human) antagonism. O43613. OX1R-expressing cells, FRET antagonist read-out. inhibition, % at 6.6 µM. 330,000 tested, 1.8% active. AID 485270; in the data active means inhibition mostly above about 38%, no sharp cut-off; inactive means mostly below about 40%
TAAR1 agonist: agonists of human TAAR1; Q96RJ0; AID 624467; 360,000 tested, 0.99% active; CHO RD-HGA16 TAAR1, Fluo-8 calcium fluorescence; vehicle wells 0%, saturating PEA agonist 100%; activation, % at 3 µM;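 active means activation above the mean activation of all test compounds in the run plus 3 SD, cut at about 38% in these data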
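Assay system: CHO-derived RD-HGA16 cells with stable Gα16 and human TAAR1; timing: 17-24 h seeding, 75 min 37 °C dye, 30 min RT; read-out: % activation from peak over basal fluorescence ratio, DMSO-to-PEA scaled; measured by: kinetic Fluo-8 calcium fluorescence; benchmarks: low control DMSO, high control PEA (EC100); doses: 3 µM single concentration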
OX1R antag-2: human HCRTR1 antagonism; CHO/OX1R cells, Fluo-8 calcium fluorescence, orexin A; inhibition, % at 5 µM; 330,000 tested, 0.43% active;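 active means inhibition above its plate's threshold, mean inhibition of all tested compounds on the plate plus 3 SD, cut at about 37% in these data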
CHO parental Ca: counter-screen for OX1R antagonists: effect in parental CHO cells. parental CHO-K1, ATP-induced calcium, Fluo-8 fluorescence. inhibition, % at 5.6 µM. 330,000 tested, 0.63% active;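 active means inhibition above that plate's mean sample inhibition plus 3 SD, cut at about 26% in these data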
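Material: parental CHO cells / Compound: single nominal dose of 5.6 µM per compound / Signal: Fluo-8 fluorescence / Replicates: singlicate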
OX1R Fluo8 conf: OX1R (human) antagonism, confirmed; CHO/OX1R cells, orexin A calcium Fluo-8 fluorescence; shares compounds with OX1R antag-2; 1,100 tested, 38% active; AID 492963; inhibition, % at 5 µM; in the data active means inhibition above about 29%
CHO Ca counter: signal in parental CHO cells, OX1R antagonist counter-screen; parental CHO-K1, ATP-induced calcium, Fluo-8 fluorescence; shares compounds with OX1R antag-2; inhibition, % at 5.6 µM; 1,100 tested, 9.3% active; AID 492965;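 active means inhibition above a per-plate limit, the mean inhibition of that plate's test compounds plus 3 SD, cut at about 25% in these data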
OX1R HTRF conf: OX1R (human) antagonism, HTRF confirmed; shares compounds with OX1R antag-1; OX1R-expressing cells, HTRF antagonist assay; inhibition, % at 6.6 µM; 1,800 tested, 49% active; in the data active means inhibition above about 55%;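 further: CHO cells expressing OX1R stimulated with orexin A at about EC80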
CHO-K1 HTRF cnt: counter-screen for OX1R antagonists: effect in parental CHO-K1 cells; shares compounds with OX1R antag-1; HTRF counterscreen; inhibition, % at 6.6 µM; 1,800 tested, 48% active; AID 493232; in the data active means inhibition above about 17%
GalR3 conf: confirmation of human galanin receptor 3 antagonists | shares compounds with GalR3 antag | HEK293 GalR3 CNG cAMP biosensor, membrane potential fluorescence; galR3 fused to GalR1 carboxy tail; challenged with forskolin and galanin at EC90 | inhibition, % at 3 µM | 1,600 tested, 59% active;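 active means inhibition above the primary screen's cutoff, the mean inhibition of all screened compounds plus 3 SD, cut at about 13% in these data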
HEK-CNG parental: parental cell agonism counter-screen for GalR3 antagonists; shares compounds with GalR3 antag; HEK293-CNG parental cells, cAMP membrane potential fluorescence; normalised: DMSO wells 0%, forskolin wells 100%; activation, % at 3 µM; 1,600 tested, 10% active; AID 652268; in the data active means activation above about 1.3%
Of the large screens only hits and unclear results are named; the others gave an inactive call (follow-up assays come after a bar, where shown). The list is not random: actives were taken first. Their share in the collection is about 4.3%.

O=C(CSc1nnc(Cn2nnc3ccccc32)o1)N(Cc1ccc(F)cc1)c1ccccc1	GalR3 antag 92, OX1R antag-1 78, OX1R antag-2 79 | OX1R Fluo8 conf 51 | CHO Ca counter 61 | OX1R HTRF conf 70 | CHO-K1 HTRF cnt inactive | GalR3 conf 114 | HEK-CNG parental inactive
Cc1c(Cl)cccc1NC(=O)N1CCCN(c2nc(-c3ccccc3)ns2)CC1	GalR3 antag 34, OX1R antag-1 80 | OX1R Fluo8 conf inactive | CHO Ca counter inactive | OX1R HTRF conf inactive | CHO-K1 HTRF cnt inactive | GalR3 conf 99 | HEK-CNG parental inactive
COc1ccc(NS(=O)(=O)c2ccc(N3CCCCC3)c(N)c2)cc1	GalR3 antag 82, OX1R antag-2 62 | OX1R Fluo8 conf inactive | CHO Ca counter 65 | GalR3 conf 105 | HEK-CNG parental inactive
CC(C)C(NC(=O)Cc1ccccc1)C(=O)N1CCN(c2cccc(Cl)c2)CC1 (stereo not drawn)	GalR3 antag 44, OX1R antag-2 41 | OX1R Fluo8 conf inactive | CHO Ca counter inactive | GalR3 conf inactive | HEK-CNG parental inactive
O=C(Nc1cccc(-c2cn3cccnc3n2)c1)c1cccs1	none
CCn1c2ccccc2c2cc(N=C3SC(CC(=O)Nc4ccccc4OC)C(=O)N3CCOC)ccc21 (stereo not drawn)	OX1R antag-1 77.2, OX1R antag-2 57.9 | OX1R Fluo8 conf 52.2 | CHO Ca counter inactive | OX1R HTRF conf 82.6 | CHO-K1 HTRF cnt inactive
CCN(CC(=O)Nc1ccc(OC)cc1)C(=O)C1CC(=O)N(Cc2ccccc2)C1 (stereo not drawn)	none (no result: OX1R antag-1, OX1R antag-2, CHO parental Ca)
COc1ccc([C@H]2C(C(=O)O)=C[C@@H](CC3CCCC3)N2S(=O)(=O)c2ccc(C)cc2)cc1OC	none
COc1ccc(NC(=O)/C(C#N)=C/c2cc(C)n(-c3ccc(N4CCOCC4)c([N+](=O)[O-])c3)c2C)cc1	none
COc1ccc(-c2ocnc2C(=O)NCc2nn(-c3ccccc3)nc2C)cc1	GalR3 antag 19 | OX1R Fluo8 conf inactive | CHO Ca counter 29 | GalR3 conf 84 | HEK-CNG parental inactive
S=C(NCc1ccccc1)C(=S)NCc1ccccc1	none (no result: OX1R antag-1, OX1R antag-2, CHO parental Ca)
CCOC(=O)C1CCN(S(=O)(=O)c2ccccc2[N+](=O)[O-])CC1	none
COc1ccc2[nH]c3c(c2c1)CCN1C(=O)N([C@@H](C)C(=O)NCc2ccccc2)C(=O)[C@]31C	none
Cc1cc(C)cc(NCc2ccncc2)c1	none
O=C(OCC(=O)N(Cc1ccccc1)Cc1ccccc1)c1ccccc1O	none
COc1ccc(NS(=O)(=O)c2ccc(OC)c(N(C)S(=O)(=O)c3ccc(Cl)cc3)c2)cc1	GalR3 antag 25, OX1R antag-2 61 | OX1R Fluo8 conf inactive | CHO Ca counter 25 | GalR3 conf 62 | HEK-CNG parental inactive
Cc1cc(C(=O)NCc2cccc(Cl)c2)c2ccccc2n1	OX1R antag-1 86.8 (no result: GalR3 antag, TAAR1 antag, TAAR1 agonist) | OX1R Fluo8 conf 30.9 | CHO Ca counter inactive | OX1R HTRF conf 66.9 | CHO-K1 HTRF cnt inactive
